FLuc act counter = firefly luciferase counter-screen for stimulation assays | P08659 | 200,000 tested, under 10 active | activation factor at 10 µM | ATPlite luciferase biochemical, luminescence, 10 min; 0 = ATP-free wells, 1 = DMSO control;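 active means luciferase activation factor, scaled between plate controls, of at least 2 with compound at 10 µM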
Target sequence (P08659 whole entry, looked up): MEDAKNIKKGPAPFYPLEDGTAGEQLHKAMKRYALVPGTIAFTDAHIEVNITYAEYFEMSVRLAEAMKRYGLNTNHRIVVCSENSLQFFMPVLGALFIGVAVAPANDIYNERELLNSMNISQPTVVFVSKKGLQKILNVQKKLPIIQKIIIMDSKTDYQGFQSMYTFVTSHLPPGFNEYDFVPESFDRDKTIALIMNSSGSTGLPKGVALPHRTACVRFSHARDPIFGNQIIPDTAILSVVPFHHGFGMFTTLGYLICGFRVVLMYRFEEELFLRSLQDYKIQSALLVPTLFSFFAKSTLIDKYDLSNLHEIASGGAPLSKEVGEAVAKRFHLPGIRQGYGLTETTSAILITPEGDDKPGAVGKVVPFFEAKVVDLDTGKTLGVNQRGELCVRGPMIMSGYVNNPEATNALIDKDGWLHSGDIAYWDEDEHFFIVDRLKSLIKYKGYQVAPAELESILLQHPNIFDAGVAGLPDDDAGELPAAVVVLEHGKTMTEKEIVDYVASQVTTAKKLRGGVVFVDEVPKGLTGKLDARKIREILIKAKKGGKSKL
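Material: Luciferase/luciferin reagent mix | Doses: Test compounds dosed from 2 mM stocks in 100% DMSO | Timing: 10 min incubation after luciferase reagent addition, room temperature | Measured by: Luminescence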
STAT3 activator = activators of IL-6 induced STAT3 signaling; activation (% of control), % at 5.6 µM; U3A cells, IL-6 STAT3-luciferase reporter, luminescence; 100% = signal with IL-6 EC80 alone; AID 871; 0.91% of 190,000 active;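 active means activation above the screen-wide mean of compound activation plus 3 SD, cut at about 130% in these data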;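 further: 0% = background luminescence of wells with medium and substrate only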
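System – human U3A cells carrying STAT3-luciferase construct · Probe or stimulus – Interleukin-6, 33 ng/mL · Schedule – compound 1 h, then IL-6 6 h at 37 °C · Signal – luminescence from STAT3-driven luciferase reporter · Evaluation – percent of IL-6-only median luminescence · Benchmarks – IL-6-only high control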
STAT1 activator = STAT1 signaling activation; NIH 3T3 STAT1-luciferase reporter, IFN-gamma, luminescence; 100% = IFN-gamma alone, no compound; activation (% of control), % at 5.5 µM; 2.6% of 200,000 active; AID 932;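 active means activation above the screen-wide mean activation plus 3 SD, cut at about 130% in these data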;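 further: raw ratio to IFN-gamma control signal so 100% means no change and 0% no light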
STAT3 inh = inhibitors of IL-6 induced STAT3 signaling | 0.89% of 190,000 active | inhibition, % at 5.5 µM | AID 862 | U3A cells, IL-6 STAT3-luciferase reporter, luminescence; host cell line lacks STAT1;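 active means inhibition above the mean inhibition across all screened compounds plus 3 SD, cut at about 44% in these data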;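 further: 0% = DMSO only wells and 100% = 100 µM nifuroxazide control wells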
STAT1 blocker = reduces IFN-gamma driven STAT1 reporter signal; NIH 3T3 STAT1-luciferase reporter, luminescence; 0.35% of 200,000 active; AID 920; inhibition, % at 5.5 µM;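 active means inhibition above a set limit, the mean inhibition across all tested compounds plus 3 SD, cut at about 34% in these data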;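 further: 0% = IFN-gamma with DMSO and 100% = IFN-gamma with 300 µM nifuroxazide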
FLuc inh counter = inhibits firefly luciferase, flagging false hits in luciferase inhibition screens. AID 1006. ATPLite firefly luciferase biochemical luminescence, 10 min. 1.5% of 200,000 active. inhibition, % at 10 µM. P08659;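 active means inhibition above about 50% when tested at 10 µM, limit read from the data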
Numbers without * were called inactive. Only some compounds are listed: those with a hit (about 4.9% of all), similar ones and a draw of the others.

SMILES | FLuc act counter | STAT3 activator | STAT1 activator | STAT3 inh | STAT1 blocker | FLuc inh counter
CCOc1ccccc1N1CC(C(=O)Nc2ccc3c(c2)OCCO3)CC1=O (stereo not drawn) | 1 | 107 | 96 | -5 | 2 | -2
COc1ccc(CNC(=O)Cn2cc3c(n2)CCCCC3)cc1 | 1 | 100 | 99 | 0 | 2 | -3
Cc1nc2ccc(NC(=O)c3ccc4ccccc4n3)cc2s1 | 0.8 | 89 | 135* | 14 | -39 | 15
CCN1CCc2c(sc(NC(=O)Nc3ccc(Cl)c(Cl)c3)c2C(N)=O)C1 | 1.1 | 97 | 100 | 6 | 0 | -5
Cc1cc(/C=N/NC(=O)c2cccc(F)c2)c(C)n1-c1ccccc1 | 0.2 | 69 | 109 | 40 | -9 | 79*
COCCNC(=O)CCc1c(C)nc2nc(-c3cc(OC)cc(OC)c3)nn2c1C | 1 | 99 | 96 | 8 | 3 | -4
O=C(NC12CC3CC(CC(C3)C1)C2)c1ccc(-c2ccccc2Cl)o1 | 0.7 | 118 | 171* | -9 | -79 | 28
Cn1c(CC2C(=O)Nc3ccc(Br)cc32)nc2ccccc2c1=O (stereo not drawn) | 1.1 | 133* | 87 | -36 | 14 | -10
NC(=O)c1ccc2nc(NC(=O)c3ccc(N)cc3)sc2c1 | 0.5 | 88 | 142* | 17 | -45 | 46
Cc1cc(Br)ccc1OCC(=O)NNC(=O)C(=O)Nc1ccccc1 | 1 | 104 | 118 | -1 | -21 | 0
COc1ccc(C)cc1N(C(=O)c1cccc(F)c1)c1nc2ccccc2s1 | 1 | 134* | 104 | -35 | -5 | -4
COc1cccc(C(=O)/C=C/Nc2ccc(S(=O)(=O)Nc3nc(C)cc(C)n3)cc2)c1 | 1 | 101 | 97 | -3 | 3 | -3
Cc1ccnc(NC(=O)CCC(=O)N(CC(=O)NCc2ccccc2)Cc2cccs2)c1 | 1 | 102 | 94 | -1 | 5 | 4
O=C1C2C3CCC(C3)C2C(=O)N1Cc1ccco1 (stereo not drawn) | 1 | 102 | 108 | 0 | -9 | -3
O=C(Nc1ccc(Cl)cn1)c1ccccc1F | 0.6 | 90 | 133* | 12 | -36 | 42
C/C(=N\Nc1cccc([N+](=O)[O-])c1)c1ccccc1O | 1 | 109 | 135* | -3 | -38 | 0
CC(=O)Nc1ccc(OS(=O)(=O)c2ccc(C(C)(C)C)cc2)cc1 | 1.1 | 103 | 94 | -2 | 5 | -7
Cc1ccc(NC(=O)c2cc3ccccc3o2)cc1S(=O)(=O)N(C)C | 0.3 | 93 | 143* | 8 | -47 | 72*
COc1ccc(/C=N/NC(=O)c2cccc(NC(C)=O)c2)c(OC)c1 | 1 | 103 | 103 | 9 | -4 | 2
O=C(NCCc1cccs1)c1cccs1 | 0.8 | 93 | 134* | 16 | -39 | 16
CN(C)c1ccc(C=Nc2ccc(N(C)C)cc2)cc1 | 0.6 | 112 | 144* | -11 | -50 | 36
O=C(COC(=O)c1cc(Br)ccc1O)Nc1cc(S(=O)(=O)N2CCCC2)ccc1Cl | 1 | 109 | 101 | 0 | -3 | -2
O=C(C=C1SCCS1)/C=C/c1ccco1 | 0.3 | 77 | 114 | 30 | -16 | 70*
O=C(NCc1ccncc1)c1nc(-c2ccc(C(F)(F)F)cc2)no1 | 1 | 88 | 82 | 21 | 19 | -4
O=C(Nc1ccc(Cl)cc1)N1CCc2ccccc2C1 | 0.9 | 90 | 139* | 14 | -44 | 12
SMILES | FLuc act counter | STAT3 activator | STAT1 activator | STAT3 inh | STAT1 blocker | FLuc inh counter
CCOC(=O)c1c(N)sc(C(=O)Nc2ccccc2)c1C | 0.2 | 67 | 106 | 41 | -8 | 84*
O=[N+]([O-])c1cc(C(F)(F)F)ccc1NCCNC(=S)Nc1ccc(Cl)cc1 | 1 | 99 | 111 | 12 | -12 | -2
CCOc1ccc(-c2cc(C(=O)N3CCN(C)CC3)c3ccccc3n2)cc1 | 0.2 | 97 | 117 | 10 | -17 | 83*
O=C(Nc1ccc2c(c1)OCO2)C1CCCN(c2nc3ccccc3s2)C1 (stereo not drawn) | 1 | 98 | 129* | 5 | -31 | 2
CS(=O)(=O)c1nc(-c2cccs2)cc(C(F)(F)F)n1 | 1 | 90 | 62 | 13 | 50* | -4
CC(C)(C)c1ccc(-c2noc(CCC(N)=O)n2)cc1 | 0.6 | 62 | 105 | 43 | -6 | 43
CC(=O)n1c2c(c3ccccc31)OC(N)=C(C#N)C2c1ccc(C(C)C)cc1 (stereo not drawn) | 1.1 | 165* | 129* | -73 | -32 | -5
O=C(NCCc1c[nH]c2ccccc12)c1cnc2sccn2c1=O | 0.9 | 135* | 127 | -31 | -30 | 11
Cc1cccc(C2c3[nH]c4ccccc4c3CCN2C(=O)c2ocnc2C)n1 (stereo not drawn) | 1.1 | 125 | 88 | -27 | 11 | -7
O=C(OCc1cc(=O)n2cc(Br)ccc2n1)c1ccc(Cl)c(S(=O)(=O)NCc2ccccc2)c1 | 1.1 | 101 | 98 | 2 | 2 | -8
O=C(Nc1nc2ccccc2s1)c1ccc(F)cc1 | 0.4 | 70 | 107 | 38 | -9 | 64*
COc1ccccc1NCC(=O)NNCC(=O)Nc1ccc(F)c(Cl)c1 | 1.1 | 102 | 101 | -1 | -2 | -8
Cc1ccc(NC2=CC(=O)C(=O)c3ccccc32)cc1 | 0.7 | 105 | 120 | -2 | -22 | 31
CCOc1ccc(NC(=S)NNC(=O)c2ccc(Br)cc2)cc1 | 1 | 97 | 94 | 7 | 4 | -3
CCN(CC)CCCN(Cc1cc2cc3c(cc2[nH]c1=O)OCO3)C(=S)Nc1ccccc1OC | 1.1 | 99 | 104 | 4 | -6 | -8
CCOc1ccccc1NC(=O)CCCN1C(=S)NC(C)(C)CC1C (stereo not drawn) | 1.1 | 108 | 98 | -12 | 2 | -8
COc1ccccc1CCc1nnc(CCC(=O)N(C)Cc2cccc3cnccc23)o1 | 1 | 116 | 131* | -14 | -35 | -1
Nc1ccccc1C(=O)N=Nc1[nH]c(N)c2ccccc12 | 0.2 | 90 | 111 | 14 | -13 | 79*
COc1cccc(NC(=O)C(=O)N2CCOCC2)c1 | 0.8 | 113 | 136* | -12 | -39 | 15
N#C/C(=C\c1ccc(N2CCOCC2)o1)C(=O)Nc1ccc(O)cc1 | 0.5 | 89 | 125 | 14 | -28 | 50*
O=C(CCC1CCCCC1)NCc1ccccn1 | 1 | 97 | 99 | 6 | 1 | 0
Cc1ccc(CNC(=O)CSc2nc3[nH]ncc3c(=O)[nH]2)cc1 | 1 | 93 | 104 | 11 | -4 | -4
Cc1ccc(NC(=O)OCCN2CCN(Cc3ccccc3)CCC2=O)cc1 | 1 | 100 | 101 | -3 | -1 | 3
COc1ccccc1NS(=O)(=O)c1cccc(C(=O)OCC(=O)Nc2cc(C)on2)c1 | 1.1 | 102 | 98 | 2 | 2 | -7
Cn1cccc1C(=O)OCc1csc(-c2ccccc2)n1 | 0.4 | 75 | 134* | 33 | -37 | 61*
COc1ccc(N(C(=O)/C=C/c2ccc(OC)c(OC)c2)C2=CC3CCC(C2)N3C)cc1 (stereo not drawn) | 1.1 | 97 | 97 | 12 | 4 | -7
